Most compounds without a hit are left out; they make up all but 2.9% or so of the library.
TCR-CD3 inh – inhibitors of human TCR-CD3 interaction. TAMRA-labeled TCR probe fluorescence, biochemical. inhibition, % at 9.4 µM. actives 0.37% (n = 360,000). AID 651800; in the data active means inhibition above about 19%;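 further: recombinant mutant TCR 2C K166C tagged with TAMRA read by polarization; 0% = receptor in buffer alone and 100% = receptor with positive control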
PRMT1 FP inh – PRMT1 (human) inhibition, primary screen; Q99873; recombinant PRMT1, activity-based probe fluorescence polarization; inhibition, % at 2.79 µM; actives 1.3% (n = 370,000); AID 652257;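 active means inhibition above about 21% made by adding two undisclosed values, limit read from the data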
ABHD4 inh – inhibitors of mouse ABHD4; Q8VD66; purified mABHD4, FP-Rh probe fluorescence polarization; inhibition, % at 8.92 µM; actives 0.54% (n = 370,000);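 active means inhibition exceeding the mean over every tested compound plus 3 SD, cut at about 30% in these data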;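 further: 0% = plate median of compound wells and 100% = S159A mutant with DMSO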
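Test system: mouse ABHD4 enzyme, wild type. Reagent: FP-Rh fluorescent activity-based probe, added after compound pre-incubation. Timing: pre-incubation 45 min, probe exposure 60 min, at 25 °C. Technique: FP readout, ex 525 nm / em 598 nm. Benchmarks: high control S159A mutant with DMSO, low control median of compound wells.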
SIAE inh – human SIAE inhibition, primary screen; Q9HAT2; SIAE FP-Rh probe binding, fluorescence polarization; inhibition, % at 9.66 µM; actives 0.69% (n = 370,000); AID 1053197;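 active means inhibition above a cutoff: mean of compounds within the control limits plus 3 SD of those, cut at about 17% in these data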;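 further: 0% = plate median of compound wells and 100% = probe without SIAE protein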
Target sequence (Q9HAT2 whole entry, looked up): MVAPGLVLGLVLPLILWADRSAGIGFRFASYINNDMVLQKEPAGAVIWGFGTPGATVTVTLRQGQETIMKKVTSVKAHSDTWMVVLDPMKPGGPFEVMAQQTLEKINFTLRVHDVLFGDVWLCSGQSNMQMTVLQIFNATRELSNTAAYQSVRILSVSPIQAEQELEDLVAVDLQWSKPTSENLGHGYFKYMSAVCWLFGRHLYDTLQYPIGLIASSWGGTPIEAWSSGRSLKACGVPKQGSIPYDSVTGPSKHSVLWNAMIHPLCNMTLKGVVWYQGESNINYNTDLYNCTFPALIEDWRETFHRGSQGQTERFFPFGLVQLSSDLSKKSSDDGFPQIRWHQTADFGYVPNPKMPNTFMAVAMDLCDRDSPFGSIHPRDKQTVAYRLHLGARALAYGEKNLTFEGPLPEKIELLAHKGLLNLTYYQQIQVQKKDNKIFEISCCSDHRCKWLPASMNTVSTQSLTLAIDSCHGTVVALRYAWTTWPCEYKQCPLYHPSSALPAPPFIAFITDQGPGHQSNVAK
HTRA1 inh – inhibitors of human serine peptidase HTRA1. actives 0.5% (n = 340,000). Q92743. AID 504803. recombinant HTRA1, FP-rhodamine activity-based probe, fluorescence polarization. inhibition, % at 5.96 µM; in the data active means inhibition above about 36%;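 further: 0% = enzyme with DMSO and 100% = wells lacking enzyme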
ATG4B inh – blocks human ATG4B protease cleavage of LC3 substrate; actives 0.51% (n = 340,000); inhibition, % at 8.33 µM; ATG4B cleavage of LC3-PLA2, NBD-HPC fluorescence, 1 h; Q9Y4P1; AID 504462; in the data active means inhibition above about 40%
ATG4B confirm – confirmation of human ATG4B inhibitors. ATG4B protease fluorescent substrate cleavage assay. actives 92% (n = 320). shares compounds with ATG4B inh. inhibition, % at 8.33 µM; in the data active means inhibition above about 39%
PLA2 ctr – inhibits human PLA2, flagging false ATG4B inhibitors; shares compounds with ATG4B inh; purified PLA2, NBD-C6-HPC fluorescence, 45 min; inhibition, % at 8.33 µM; actives 66% (n = 1,600); AID 588402; in the data active means inhibition above about 50%
Target sequence (P04054 whole entry, looked up): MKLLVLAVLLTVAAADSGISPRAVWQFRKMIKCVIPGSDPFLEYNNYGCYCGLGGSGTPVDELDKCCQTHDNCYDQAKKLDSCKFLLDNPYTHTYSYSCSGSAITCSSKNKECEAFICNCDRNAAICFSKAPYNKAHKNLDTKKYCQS
Active calls of the source: *; / = not tested or not shown.

SMILES	TCR-CD3 inh	PRMT1 FP inh	ABHD4 inh	SIAE inh	HTRA1 inh	ATG4B inh	others
Cc1ccc2cccc(NC3OC(=O)c4ccccc43)c2n1 (centres undefined)	9.8	0.7	7.0	19.1*	14.5	-4.9
O=C(CSc1ccc(Br)cc1)NCC1(N2CCCCC2)CCCCC1	7.3	-1.1	-4.5	0.9	-3.4	-3.9
Cc1ccc2nc(NC3=NC4(CCCC4)C4=C(CCCC4=O)N3)oc2c1	-1.6	-0.9	17.8	-0.7	/	/
O=C(O)c1ccc(CSc2nc3ccccc3c(=O)n2-c2ccccc2)cc1	1.8	-4.3	-15.2	-3.2	-1.7	40.9*	PLA2 ctr=58.7*
Cc1ccc(S(=O)(=O)Nc2ccccc2C(=O)Nc2nc(-c3ccc(F)cc3)cs2)cc1	6.0	0.7	-70.2	-25.6	-90.5	47.5*	PLA2 ctr=59.6*
Cc1ccc2nc(N/N=C/c3ccccc3F)nc(-c3ccccc3)c2c1	-5.7	1.5	1.7	-7.2	-66.7	46.2*	ATG4B confirm=75.0*;PLA2 ctr=39.6
Clc1ccc(CSc2nnc(-c3ccccn3)n2Cc2ccco2)c(Cl)c1	-3.0	19.5	-3.8	-1.9	-41.1	40.9*	PLA2 ctr=54.9*
COc1cc2c(cc1NC(=O)COC(=O)[C@@H](NS(=O)(=O)c1ccccc1)C(C)C)oc1ccccc12	4.5	-1.4	-21.8	-24.7	-6.2	75.8*	PLA2 ctr=82.5*
Cc1ccc(NC2=C(C(=O)c3ccccc3)N(C)S(=O)(=O)c3ccccc32)cc1	-0.3	-2.2	-7.5	-5.3	-2.6	23.7
CCCCN1CC(=O)N2[C@H](C[C@@]3(n4ccc5ccccc54)c4ccccc4N(S(=O)(=O)c4ccccc4)[C@@H]23)C1=O	/	2.4	2.9	-5.4	/	/
O=C(NCc1ccccc1)N1CCC(c2nc3ccc(Cl)cc3[nH]2)CC1	/	-4.5	1.2	-2.0	/	/
Oc1ccc(C2C(c3ccccc3)=NN=C(c3ccc(Cl)cc3)N2O)c(O)c1 (centres undefined)	-23.0	7.5	-23.4	1.1	-10.6	59.6*	PLA2 ctr=75.5*
O=S1(=O)c2ccc(N3CCCC3)cc2Oc2ccccc2CN1Cc1cn(Cc2cccc(C(F)(F)F)c2)nn1	/	2.9	3.6	12.8	/	/
COc1ccc(C2=NOC(Cn3nc(C(=O)NCc4cccc(C(F)(F)F)c4)cc3-c3ccccc3)C2)cc1 (centres undefined)	6.0	-0.8	-4.0	-17.3	-13.0	66.9*	PLA2 ctr=82.3*
CC(=O)Nc1ccc(C(=O)Nc2ccc(S(=O)(=O)N3CCOCC3)cc2)cc1	-7.5	3.3	-2.7	-1.8	-3.6	-1.1
Cc1ccc(NC(=O)Cc2cccc(OC(F)(F)F)c2)c(S(=O)(=O)N2CCOCC2)c1	/	3.5	3.8	1.0	/	/
CSCCCNc1nc(C)nc2c1nnn2Cc1ccccc1	/	-5.1	-5.2	5.7	/	/
O=C(c1ccc(-n2c(SCc3cccc(F)c3)nc3ccccc3c2=O)cc1)N1CCOCC1	-2.0	1.2	-1.6	-2.6	-3.6	47.9*	ATG4B confirm=59.4*;PLA2 ctr=43.6
COC(=O)[C@]12C[C@H](CC(=O)NCc3cccc4ccccc34)C(=O)N(CCC3=CCCCC3)C1=C[C@H](C(C)C)O[C@@H]2C1CC1	/	-2.3	1.9	3.1	/	/
CCN(CC(=O)Nc1ccc(NC(C)=O)cc1)C(=O)/C=C/c1ccccc1	4.7	-8.0	-1.4	-6.4	3.6	-5.6
CCn1cc(C(=O)OCC(=O)c2cc(C)n(-c3ccccc3)c2C)c(=O)c2ccc(C)nc21	-3.9	1.2	-0.1	-1.1	-17.9	66.2*	PLA2 ctr=68.3*
CC(C)CNS(=O)(=O)/C=C/c1ccc(F)cc1CNC(=O)OC(C)(C)C	/	-3.7	-0.3	10.3	/	/
CCOC(=O)[C@@]12CCC3=C1N(CCC3)C(=O)[C@H](CC(=O)NCc1ccc(C)o1)C2	/	-1.7	1.8	5.3	/	/
Cc1cccc(NC(=S)NCCSc2ccc(Cl)cc2)c1	-7.7	3.4	-28.8	1.6	-57.2	50.9*	PLA2 ctr=64.4*
CC1=CCC[C@@H]2[C@@](C)(CC/C(C)=C/C(=O)O)[C@H](C)CC[C@@]12C	1.1	2.2	-17.5	8.1	-35.9	79.4*	PLA2 ctr=80.9*
SMILES	TCR-CD3 inh	PRMT1 FP inh	ABHD4 inh	SIAE inh	HTRA1 inh	ATG4B inh	others
FC(F)(F)c1cccc(NC(=S)NCc2ccccc2)c1	5.3	2.4	-25.5	-0.4	-13.6	59.4*	PLA2 ctr=61.8*
CC(=O)OC12CCCN(C1)/C(=C/c1ccc(Cl)cc1)C2 (centres undefined)	/	3.6	0.0	0.7	/	/
O=C(NCCc1ccccc1Cl)c1cc(COc2ccc(F)cc2F)on1	/	/	/	/	-32.5	45.6*	PLA2 ctr=55.3*
CCCc1nc2c(=O)n(C)c(=O)nc-2n(C)n1	-4.6	4.3	0.9	-4.7	29.2	77.3*	ATG4B confirm=28.9;PLA2 ctr=-0.1
N#Cc1c(NC(NC(=O)c2ccco2)C(=O)c2ccccc2)sc2c1CCCC2 (centres undefined)	5.4	22.7*	3.0	-3.1	-3.5	3.3
O=C1NC(=O)/C(=C/c2ccccc2OCc2ccccc2)S1	6.6	3.8	-31.4	-19.9	-51.3	46.0*	PLA2 ctr=53.2*
CC(C)(C)c1cc(=O)[nH]c(SCc2ccccc2Cl)n1	4.5	-1.3	-0.7	3.9	-49.9	50.4*	PLA2 ctr=51.5*
CCCCCC(=O)Nc1ccccc1N1CCN(c2ccccc2)CC1	1.7	0.6	-5.8	1.9	-9.4	41.3*	ATG4B confirm=51.1*;PLA2 ctr=43.8
CCCCn1c(NC(=O)c2ccccc2Cl)c(C#N)c2nc3ccccc3nc21	-1.5	-1.7	-1.9	0.0	-13.5	31.6
S=C(NCc1ccccc1)NC1CCSc2ccccc21 (centres undefined)	7.8	0.4	-60.4	-4.1	-18.4	63.9*	PLA2 ctr=69.2*
Cc1cccc(-c2cccc3c4c([nH]c23)[C@@H]2C[C@H](N(C)C(=O)Nc3ccccc3C)[C@H]([C@H](C)O)CN2CC4)c1	/	4.1	14.6	4.7	/	/
Cc1cc(Nc2ccc(Cl)cc2)nc(NCc2ccccc2)n1	-0.9	0.9	17.1	23.5*	-17.0	44.3*	ATG4B confirm=69.1*;PLA2 ctr=37.9
O=C(CSc1nc2ccccc2n1Cc1ccccc1)NN=Cc1c[nH]c2ccccc12	/	2.2	-20.8	0.0	/	/
CCOC(=O)c1ccc(NC(=O)CSc2nnc(-c3cccc(C)c3)n2C)cc1	/	0.1	4.5	-0.9	/	/
Cc1ccc2nc(N/N=C/c3ccccc3C#N)nc(-c3ccccc3)c2c1	/	/	/	/	-21.1	7.2
O=C1CCCC2=C1C1(CCCC1)N=C(Nc1nc3cc(Br)ccc3o1)N2	/	3.5	1.8	-4.2	/	/

Screening results (PubChem BioAssay)
